High-throughput results: PubChem, several laboratories
SIAE inh: inhibitors of human sialic acid acetylesterase SIAE; inhibition, % at 9.66 µM; SIAE FP-Rh probe binding, fluorescence polarization; AID 1053197; Q9HAT2; 370,000 tested, 0.69% active;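 active means inhibition above a cutoff: mean of compounds within the control limits plus 3 SD of those, cut at about 17% in these data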
TCR-CD3 inh: human TCR-CD3 binding inhibition; TAMRA-labeled TCR probe fluorescence, biochemical; 360,000 tested, 0.37% active; inhibition, % at 9.4 µM; in the data active means inhibition above about 19%;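 further: recombinant mutant TCR 2C K166C tagged with TAMRA read by polarization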
mABHD4 FP: inhibitors of mouse ABHD4. Q8VD66. purified mABHD4, FP-Rh probe fluorescence polarization. inhibition, % at 8.92 µM. 370,000 tested, 0.54% active. AID 720543;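 active means inhibition exceeding the mean over every tested compound plus 3 SD, cut at about 30% in these data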
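Assay system: wild-type mouse ABHD4 protein; compound: single nominal dose of 8.92 µM, 0.89% DMSO final; schedule: 45 min + 60 min at 25 °C; measured by: FP readout, ex 525 nm / em 598 nm; evaluation: % inhibition of FP-Rh probe binding versus controls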
HTRA1 inhibitor: inhibitors of human serine peptidase HTRA1; Q92743; inhibition, % at 5.96 µM; recombinant HTRA1, FP-rhodamine activity-based probe, fluorescence polarization; 340,000 tested, 0.5% active; in the data active means inhibition above about 36%
Target sequence (Q92743 whole entry, looked up): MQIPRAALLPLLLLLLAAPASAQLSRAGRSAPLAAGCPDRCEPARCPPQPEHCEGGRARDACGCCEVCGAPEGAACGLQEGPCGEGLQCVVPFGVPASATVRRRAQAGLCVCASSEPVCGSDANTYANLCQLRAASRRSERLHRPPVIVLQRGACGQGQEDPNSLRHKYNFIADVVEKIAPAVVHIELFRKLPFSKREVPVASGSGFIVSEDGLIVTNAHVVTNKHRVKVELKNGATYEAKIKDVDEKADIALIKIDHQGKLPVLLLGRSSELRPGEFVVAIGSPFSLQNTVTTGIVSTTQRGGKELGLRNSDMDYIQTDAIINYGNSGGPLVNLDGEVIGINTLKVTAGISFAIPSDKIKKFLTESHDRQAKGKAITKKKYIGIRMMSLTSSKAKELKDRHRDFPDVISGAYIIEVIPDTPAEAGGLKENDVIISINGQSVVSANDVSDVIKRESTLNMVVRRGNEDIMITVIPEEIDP
ARNT-TACC3 inh: ARNT/TACC3 interaction disruption. inhibition, % at 9.99 µM. 390,000 tested, 0.66% active. AID 623870. AlphaScreen His-ARNT PAS-B/GST-TACC3 binding, luminescence; TACC3 fragment carries E629A point mutation. Q9Y6A5;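 active means mean inhibition of replicates at least 50% and at least half of replicates each reaching 50%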
ARNT Alpha ctr-1: interferes with AlphaScreen signal, flagging false ARNT-TACC3 hits; shares compounds with ARNT-TACC3 inh; His-ARNT PASB-GST AlphaScreen artifact counter-screen, luminescence; AC50, µM (top dose mostly 68 µM); 1,200 tested, 50% active;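 active means every separate test run was called active for a drop in luminescence, with AC50 within twice the top valid dose, actives reach about 71 µM in these data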
ARNT Alpha ctr-2: counter-screen for ARNT-TACC3 inhibitors: AlphaScreen artifacts; 45 tested, 70% active; Dual-tagged His-ARNT PASB-GST AlphaScreen artifact counter-screen; shares compounds with ARNT-TACC3 inh; AC50, µM;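 active means luminescence drop, with half-maximal potency fitted within twice the sample's top valid dose, cut at about 70 µM in these data; inactive means the rest, including signal moving the wrong way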
A number is an active result. Most compounds without a hit are left out; they make up all but 1.8% or so of the library.

Results for COc1cc(/C=N/NC(=O)C(=O)Nc2ccccn2)ccc1O ?
SIAE inh: inactive; TCR-CD3 inh: inactive; mABHD4 FP: inactive; HTRA1 inhibitor: inactive; ARNT-TACC3 inh: inactive

Results for Cc1onc(-c2c(Cl)cccc2Cl)c1C(=O)Nc1ccc(N2CCOCC2)cc1 ?
SIAE inh: inactive; TCR-CD3 inh: inactive; mABHD4 FP: inactive; HTRA1 inhibitor: inactive; ARNT-TACC3 inh: active; ARNT Alpha ctr-1: inactive

How did C[C@@H]1CCCCO[C@@H](CN(C)S(=O)(=O)c2ccccc2)[C@@H](C)CN([C@@H](C)CO)C(=O)c2cc(NS(=O)(=O)c3ccc(Cl)cc3)ccc2O1 do in these assays?
ARNT-TACC3 inh: inactive

How did O=S(=O)(N[C@H]1CC[C@@H](CCn2cc(-c3ccccn3)nn2)O[C@H]1CO)c1cccc(F)c1 do in these assays?
ARNT-TACC3 inh: 88.1; ARNT Alpha ctr-1: 39µM

How did Cc1[nH]n(-c2ccccc2)c(=O)c1/C=N/NC(=O)c1cccc(F)c1 do in these assays?
SIAE inh: inactive; TCR-CD3 inh: inactive; mABHD4 FP: inactive; HTRA1 inhibitor: inactive; ARNT-TACC3 inh: 58; ARNT Alpha ctr-1: 43µM

What do the screens show for `O=C(N[C@@H]1CC[C@H](CCn2cc(-c3ccccn3)nn2)O[C@@H]1CO)c1ccncc1`?
SIAE inh: inactive; TCR-CD3 inh: inactive; mABHD4 FP: inactive; ARNT-TACC3 inh: 65.8; ARNT Alpha ctr-1: 32.6µM

How did O=C(Nc1nnc(C2=COCCO2)o1)c1ccc(Cc2ccccc2)cc1 do in these assays?
SIAE inh: inactive; TCR-CD3 inh: inactive; mABHD4 FP: inactive; HTRA1 inhibitor: inactive; ARNT-TACC3 inh: inactive

How did CC1CCN(S(=O)(=O)c2ccc(C(=O)Nc3nnc(C4CC4)o3)cc2)CC1 do in these assays?
SIAE inh: inactive; TCR-CD3 inh: inactive; mABHD4 FP: inactive; HTRA1 inhibitor: inactive; ARNT-TACC3 inh: inactive; ARNT Alpha ctr-2: inactive

Results for Cc1cc(C)c(C(N)=O)c(Nc2cccc3ccccc23)n1 ?
SIAE inh: inactive; TCR-CD3 inh: inactive; mABHD4 FP: inactive; HTRA1 inhibitor: inactive; ARNT-TACC3 inh: 68.1; ARNT Alpha ctr-1: inactive

What do the screens show for `O=C(C[C@@H]1C[C@@H]2c3cc(NC(=O)C4CCOCC4)ccc3O[C@@H]2[C@H](CO)O1)NCc1cccnc1`?
ARNT-TACC3 inh: 55; ARNT Alpha ctr-1: inactive

How did Cc1ccc(NC(=O)CSc2n[nH]c(-c3ccccn3)n2)cc1 do in these assays?
SIAE inh: inactive; TCR-CD3 inh: inactive; mABHD4 FP: inactive; HTRA1 inhibitor: inactive; ARNT-TACC3 inh: 70; ARNT Alpha ctr-1: 9.2µM

Results for c1cncc(-c2nc(NCCCn3ccnc3)c3ccccc3n2)c1 ?
SIAE inh: inactive; TCR-CD3 inh: inactive; mABHD4 FP: inactive; HTRA1 inhibitor: inactive; ARNT-TACC3 inh: 63; ARNT Alpha ctr-1: 66µM

What do the screens show for `CC1CC(C)CN(S(=O)(=O)c2ccc(C(=O)Nc3nnc(C4=COCCO4)o3)cc2)C1` (stereo unspecified)?
ARNT Alpha ctr-2: inactive

Results for Cc1cccnc1Nc1nc(-c2ccccn2)cs1 ?
SIAE inh: inactive; TCR-CD3 inh: inactive; mABHD4 FP: inactive; HTRA1 inhibitor: inactive; ARNT-TACC3 inh: 68.6; ARNT Alpha ctr-1: 5.29µM

How did CO[C@@H]1CN(C)C(=O)c2cc(NC(=O)C3CC3)ccc2OC[C@H](C)N(Cc2cncnc2)C[C@H]1C do in these assays?
ARNT-TACC3 inh: inactive

How did O=C(c1cccc(F)c1)N1CC[C@@H]2[C@H]1c1cc(-c3ccc(F)cc3)ccc1N[C@@H]2CO do in these assays?
ARNT-TACC3 inh: inactive

Results for C[C@]12CC[C@H](O)CC1=CCC1C2CC[C@@]2(C)C1CC[C@@H]2NC(=O)[C@@H](N)Cc1cnc[nH]1 (stereo partly specified) ?
SIAE inh: inactive; TCR-CD3 inh: inactive; mABHD4 FP: inactive; HTRA1 inhibitor: inactive; ARNT-TACC3 inh: 62.3; ARNT Alpha ctr-1: inactive

What do the screens show for `C[C@H](CO)N1C[C@H](C)[C@H](CN(C)Cc2cccnc2)Oc2cc(C#CCN(C)C)ccc2S1(=O)=O`?
ARNT-TACC3 inh: active; ARNT Alpha ctr-1: inactive

Results for COc1cccc(S(=O)(=O)Nc2ccc3c(c2)OC[C@@H](C)NC[C@@H](C)[C@@H](OC)CN(C)C3=O)c1 ?
ARNT-TACC3 inh: inactive

Results for C[C@H](CO)N1C[C@H](C)[C@@H](CN(C)C(=O)C2CCCCC2)Oc2cc(-c3ccc(F)cc3)ccc2S1(=O)=O ?
ARNT-TACC3 inh: inactive
